Measured values taken from article PMC12125705 (Journal of medicinal chemistry, 2017).
In brackets after ≈: the same amount, converted by molar mass.

Columns and labels:
[1] = test system: S. aureus 33591; settings: compounds 1–4 reproduced; ref [35]; cited from earlier work
[2] = biological target: RNA topoisomerase activity of E. coli topoisomerase I (EcoTop1) (Escherichia coli, UniProt P06612); test: RNA topoisomerase inhibition assay; type: biochemical; settings: 10 nM EcoTop1; for inhibitory effect on the RNA topoisomerase activity of EcoTop1: at concentrations up to 50 μM; for concentration at which RNA topoisomerase activity is inhibited: concentration-dependent, 2.5–40 μM tested; for effect on the RNA topoisomerase activity of EcoTop1: even at 80 μM concentrations
[3] = test system: S. aureus 29213; settings: compounds 1–4 reproduced; ref [35]; cited from earlier work
[4] = test system: human prostate cancer cell line DU-145; test: Cytotoxicity; type: cell-based; settings: 48 h treatment, SRB
Procedure, shortened: (§1)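 Cells grown per ATCC protocols, trypsin-EDTA harvested, trypan-blue counted, seeded at […] cells/well, and allowed to recover 24 h (37 °C, 5% CO2). They were then treated in triplicate at final 20, 10, 5, 2.5, 1.25, 0.625 and 0.0625 μM for 48 h. Fixed with cold TCA (16% final, 4 °C, 1 h), stained 15 min with SRB in 1% acetic acid, dye dissolved in 10 mM Tris base, A560 read. IC50 derived from absorbance; study done in duplicate.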

[5] = test system: Gram-positive bacterial strains; test: MIC by microbroth dilution, summary over strains in text; type: cell-based; settings: Shigella flexneri, read-out: MIC values against most Gram-positive strains
[6] = test system: E. faecalis 29212; settings: compounds 1–4 reproduced; ref [35]; cited from earlier work
[7] = test system: E. coli 25922; settings: compounds 1–4 reproduced; ref [35]; cited from earlier work
[8] = biological target: T1, human DNA topoisomerase I (Homo sapiens, UniProt P11387); settings: read-out: IC50 hTopoI, values reproduced, ref [35]; cited from earlier work
T1 sequence (P11387 1-765): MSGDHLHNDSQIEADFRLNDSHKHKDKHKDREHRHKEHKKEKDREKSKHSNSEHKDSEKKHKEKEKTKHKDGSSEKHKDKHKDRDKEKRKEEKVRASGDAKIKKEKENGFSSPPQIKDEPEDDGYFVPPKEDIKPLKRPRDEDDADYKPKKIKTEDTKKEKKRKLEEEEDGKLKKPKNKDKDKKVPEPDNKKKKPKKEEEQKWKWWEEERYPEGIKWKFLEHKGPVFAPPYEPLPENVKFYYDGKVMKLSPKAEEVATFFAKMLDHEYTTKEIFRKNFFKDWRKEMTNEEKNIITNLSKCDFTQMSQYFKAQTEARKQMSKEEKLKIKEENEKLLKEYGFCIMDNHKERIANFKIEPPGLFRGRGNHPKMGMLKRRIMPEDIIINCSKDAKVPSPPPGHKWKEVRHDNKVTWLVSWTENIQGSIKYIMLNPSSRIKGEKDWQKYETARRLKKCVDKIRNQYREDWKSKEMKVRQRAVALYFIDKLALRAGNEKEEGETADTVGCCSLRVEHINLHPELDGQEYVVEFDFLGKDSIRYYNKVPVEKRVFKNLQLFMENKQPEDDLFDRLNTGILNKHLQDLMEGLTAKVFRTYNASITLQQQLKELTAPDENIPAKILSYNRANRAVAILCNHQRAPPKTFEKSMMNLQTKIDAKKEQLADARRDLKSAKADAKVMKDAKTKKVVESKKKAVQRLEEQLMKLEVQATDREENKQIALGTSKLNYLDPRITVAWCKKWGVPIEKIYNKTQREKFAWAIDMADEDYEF

[9] = test system: E. coli K12; settings: compounds 1–4 reproduced; ref [35]; cited from earlier work
[10] = Cytotoxicity; type: cell-based, human; settings: human, DU-145 prostate cancer cells
Procedure, shortened: as §1

[11] = test system: A. baumanni 19606; test: MIC by microbroth dilution; type: cell-based, Acinetobacter baumanni; settings: Acinetobacter, 19606, 24 h, read-out: MIC A. baumanni 19606
Procedure, shortened: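 CLSI microbroth dilution in Mueller-Hinton broth. Strains were grown at 37 °C with shaking to log phase, pelleted, and resuspended in 0.85% saline to OD625 0.1. Final inoculum 5 × 10^5 CFU/mL in 96-well plates, tested in triplicate, incubated 24 h at 37 °C. Growth was read as OD at 625 nm.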

[12] = Cytotoxicity; type: cell-based; settings: human, PCS 201-010 normal dermal fibroblast cells
Procedure, shortened: as §1

[13] = biological target: E. coli DNA topoisomerase I (Escherichia coli, UniProt P06612); type: biochemical; settings: at 50 μM
Sequence of E. coli DNA topoisomerase I (P06612 whole entry): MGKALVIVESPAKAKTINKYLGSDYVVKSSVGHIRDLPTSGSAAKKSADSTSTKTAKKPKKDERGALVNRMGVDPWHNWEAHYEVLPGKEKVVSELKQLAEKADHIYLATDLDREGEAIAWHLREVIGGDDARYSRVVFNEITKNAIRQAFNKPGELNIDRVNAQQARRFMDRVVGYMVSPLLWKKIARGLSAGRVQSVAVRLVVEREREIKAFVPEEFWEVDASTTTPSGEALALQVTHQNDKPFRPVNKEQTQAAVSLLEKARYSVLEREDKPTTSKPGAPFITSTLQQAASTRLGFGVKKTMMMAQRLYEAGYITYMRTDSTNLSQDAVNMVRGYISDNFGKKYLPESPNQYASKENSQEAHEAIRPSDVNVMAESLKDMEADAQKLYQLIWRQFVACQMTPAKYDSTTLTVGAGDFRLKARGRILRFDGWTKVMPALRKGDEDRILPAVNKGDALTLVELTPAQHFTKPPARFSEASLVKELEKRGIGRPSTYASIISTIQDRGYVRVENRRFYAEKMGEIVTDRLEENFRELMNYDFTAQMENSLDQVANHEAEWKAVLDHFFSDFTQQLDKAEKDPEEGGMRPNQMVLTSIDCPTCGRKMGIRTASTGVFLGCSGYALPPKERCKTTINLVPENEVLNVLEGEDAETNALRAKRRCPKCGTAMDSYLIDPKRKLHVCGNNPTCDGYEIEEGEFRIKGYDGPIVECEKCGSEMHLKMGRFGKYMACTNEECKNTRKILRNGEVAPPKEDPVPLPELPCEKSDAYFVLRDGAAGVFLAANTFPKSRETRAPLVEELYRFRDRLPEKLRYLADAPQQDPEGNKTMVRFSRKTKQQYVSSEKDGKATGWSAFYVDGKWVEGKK

Sequence of RNA topoisomerase activity of E. coli topoisomerase I (EcoTop1) (P06612 whole entry): as above

C#CCOc1ccc(-c2nc3ccc(-c4nc5ccc(N6CCN(C)CC6)cc5[nH]4)cc3[nH]2)cc1 [Compound 1]
MIC S. aureus 33591 [1]: 2 to 4 µg/mL
inhibitory effect on the RNA topoisomerase activity of EcoTop1 [2]: no discernible inhibitory effect
MIC S. aureus 29213 [3]: 2 to 4 µg/mL
cytotoxicity to DU-145 compared with Hoechst 33258 [4]: more cytotoxic
MIC [5]: 0.3 to 4 µg/mL (≈ 0.649 to 8.65 µM)
MIC E. faecalis 29212 [6]: 16 to 32 µg/mL

C#CCCCCOc1ccc(-c2nc3ccc(-c4nc5ccc(N6CCN(C)CC6)cc5[nH]4)cc3[nH]2)cc1 [Compound 2]
MIC S. aureus 33591 [1]: 2 to 4 µg/mL
inhibitory effect on the RNA topoisomerase activity of EcoTop1 [2]: no discernible inhibitory effect
MIC E. coli 25922 [7]: 8 to 16 µg/mL
MIC S. aureus 29213 [3]: 2 to 4 µg/mL
cytotoxicity to DU-145 compared with Hoechst 33258 [4]: more cytotoxic
IC50 [8]: > 50 µM
MIC [5]: 0.3 to 4 µg/mL (≈ 0.594 to 7.93 µM)
MIC E. coli K12 [9]: 8 to 16 µg/mL

C#CCCCCCCCCCOc1ccc(-c2nc3ccc(-c4nc5ccc(N6CCN(C)CC6)cc5[nH]4)cc3[nH]2)cc1 [Compound 3]
concentration at which RNA topoisomerase activity is inhibited [2]: about 10 μM
IC50 at 48 h [10]: > 10 µM
IC50 [8]: > 50 µM
MIC E. faecalis 29212 [6]: 16 to 32 µg/mL
MIC E. coli K12 [9]: 8 to 16 µg/mL

C#CCOCCCCOc1ccc(-c2nc3ccc(-c4nc5ccc(N6CCN(C)CC6)cc5[nH]4)cc3[nH]2)cc1 [Compound 4]
MIC S. aureus 33591 [1]: 2 to 4 µg/mL
inhibitory effect on the RNA topoisomerase activity of EcoTop1 [2]: no discernible inhibitory effect
MIC E. coli 25922 [7]: 8 to 16 µg/mL
MIC S. aureus 29213 [3]: 2 to 4 µg/mL
cytotoxicity to DU-145 compared with Hoechst 33258 [4]: more cytotoxic
IC50 [8]: > 50 µM
MIC [5]: 0.3 to 4 µg/mL (≈ 0.561 to 7.48 µM)
MIC E. coli K12 [9]: 8 to 16 µg/mL

C#CCOCCCCCCOc1ccc(-c2nc3ccc(-c4nc5ccc(N6CCN(C)CC6)cc5[nH]4)cc3[nH]2)cc1 [Compound 5, 6-(4-Methylpiperazin-1-yl)-2′-(4-(6-(prop-2-ynyloxy)-hexyloxy)phenyl)-1H,3′H-2,5′-bibenzo[d]imidazole]
inhibitory effect on the RNA topoisomerase activity of EcoTop1 [2]: no discernible inhibitory effect
cytotoxicity to DU-145 compared with Hoechst 33258 [4]: more cytotoxic
MIC [11]: > 32 µg/mL

C#CCOCCCCCCCCOc1ccc(-c2nc3ccc(-c4nc5ccc(N6CCN(C)CC6)cc5[nH]4)cc3[nH]2)cc1 [Compound 6, 6-(4-Methylpiperazin-1-yl)-2′-(4-(8-(prop-2-ynyloxy)octyloxy)phenyl)-1H,3′H-2,5′-bibenzo[d]imidazole]
concentration at which RNA topoisomerase activity is inhibited [2]: about 10 μM
cytotoxicity to DU-145 compared with Hoechst 33258 [4]: more cytotoxic

C#CCOCCCCCCCCCCOc1ccc(-c2nc3ccc(-c4nc5ccc(N6CCN(C)CC6)cc5[nH]4)cc3[nH]2)cc1 [Compound 7, 6-(4-Methylpiperazin-1-yl)-2′-(4-(10-(prop-2-ynyloxy)decyloxy)phenyl)-1H,3′H-2,5′-bibenzo[d]imidazole]
concentration at which RNA topoisomerase activity is inhibited [2]: about 10 μM
IC50 at 48 h [10]: > 10 µM
MIC [11]: > 32 µg/mL

C#CCOCCCCCCCCCCCCOc1ccc(-c2nc3ccc(-c4nc5ccc(N6CCN(C)CC6)cc5[nH]4)cc3[nH]2)cc1 [Compound 8, 6-(4-Methylpiperazin-1-yl)-2′-(4-(12-(prop-2-ynyloxy)dodecyloxy)phenyl)-1H,3′H-2,5′-bibenzo[d]imidazole]
IC50 at 48 h [12]: > 10 µM
concentration at which RNA topoisomerase activity is inhibited [2]: about 10 μM
IC50 at 48 h [10]: > 10 µM

C#CCOCCOCCOCCOCCOCCOCCOc1ccc(-c2nc3ccc(-c4nc5ccc(N6CCN(C)CC6)cc5[nH]4)cc3[nH]2)cc1 [Compound 9, 2′-(4-(3,6,9,12,15,18-Hexaoxahenicos-20-ynyloxy)phenyl)-6-(4-methylpiperazin-1-yl)-1H,3′H-2,5′-bibenzo[d]imidazole]
inhibitory effect on the RNA topoisomerase activity of EcoTop1 [2]: no discernible inhibitory effect
inhibition of the activity of E. coli DNA topoisomerase I [13]: did not significantly inhibit
IC50 at 48 h [10]: > 10 µM
MIC [11]: > 32 µg/mL

Oc1ccc(-c2nc3ccccc3[nH]2)cc1 [Compound 13, 4-(1H-Benzo[d]imidazol-2-yl)phenol]
MIC [11]: 16 to 32 µg/mL (≈ 76.1 to 152 µM)

CN1CCN(c2ccc3nc(-c4ccc(OCCCNC(=O)OC(C)(C)C)cc4)[nH]c3c2)CC1 [Compound 15, tert-Butyl 3-(4-(6-(4-Methylpiperazin-1-yl)-1H-benzo[d]imidazol-2-yl)phenoxy)propylcarbamate]
MIC [11]: > 32 µg/mL

CN1CCN(c2ccc3nc(-c4ccc(OCc5cn(CCN=[N+]=[N-])nn5)cc4)[nH]c3c2)CC1 [Compound 19, 2-(4-((1-(2-Azidoethyl)-1H-1,2,3-triazol-4-yl)methoxy)-phenyl)-6-(4-methylpiperazin-1-yl)-1H-benzo[d]imidazole]
MIC [11]: > 32 µg/mL

CN1CCN(c2ccc3nc(-c4ccc(OCc5cn(CCCCN=[N+]=[N-])nn5)cc4)[nH]c3c2)CC1 [Compound 20]
inhibitory effect on the RNA topoisomerase activity of EcoTop1 [2]: no discernible inhibitory effect

C#Cc1ccc(-c2cn(CCOc3ccc(-c4nc5ccc(N6CCN(C)CC6)cc5[nH]4)cc3)nn2)cc1 [Compound 21, 2-(4-(2-(4-(4-Ethynylphenyl)-1H-1,2,3-triazol-1-yl)ethoxy)-phenyl)-6-(4-methylpiperazin-1-yl)-1H-benzo[d]imidazole]
MIC [11]: > 32 µg/mL

CN1CCN(c2ccc3nc(-c4ccc5nc(-c6ccc(O)cc6)[nH]c5c4)[nH]c3c2)CC1.Cl.Cl.Cl [Hoechst 33258, reference compound]
IC50 at 48 h [10]: > 10 µM
MIC [5]: 0.3 to 4 µg/mL

CCOc1ccc(-c2nc3cc(-c4nc5cc(N6CCN(C)CC6)ccc5[nH]4)ccc3[nH]2)cc1 [Hoechst 33342, reference compound]
effect on the RNA topoisomerase activity of EcoTop1 [2]: do not have any effect
MIC [5]: 0.3 to 4 µg/mL (≈ 0.663 to 8.84 µM)

CCOc1ccc2nc3cc(N)ccc3c(N)c2c1 [ethacridine, reference compound]
effect on the RNA topoisomerase activity of EcoTop1 [2]: do not have any effect
